Laboratory results reported in ChEMBL document CHEMBL4354800, “Amphiphilic nebramine-based hybrids Rescue legacy antibiotics from intrinsic resistance in multidrug-resistant Gram-negative bacilli” (Eur J Med Chem, 2019).

What was measured:
Assay type in all cases: functional
Pseudomonas aeruginosa [1] = assay: Potentiation of minocycline-induced antibacterial activity against MDR/XDR Pseudomonas aeruginosa isolate 101885 harboring GyrA T83I mutant assessed as fold reduction in minocycline MIC at 9 uM incubated for 18 hrs by broth microdilution method
Pseudomonas aeruginosa [2] = assay: Potentiation of moxifloxacin-induced antibacterial activity against MDR/XDR Pseudomonas aeruginosa isolate PA260-97103 harboring GyrA T83I mutant assessed as fold reduction in moxifloxacin MIC at 9 uM incubated for 18 hrs by broth microdilution method
Outline: (§1)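 CLSI broth microdilution. Overnight cultures were set to 0.5 McFarland in saline, diluted 1:50 in Mueller-Hinton broth to a final 5 × 10^5 CFU/mL, and incubated 18 h at 37 °C against 2-fold antibiotic dilutions. A fixed adjuvant level was present throughout. MIC = lowest concentration with no visible turbidity, confirmed at 590 nm. Potentiation = fold drop in antibiotic MIC versus antibiotic alone.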

Escherichia coli [3] = assay: Synergistic antibacterial activity against Escherichia coli ATCC 25922 assessed as fractional inhibitory concentration index in presence of rifampicin incubated for 18 hrs by broth dilution method
Outline: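 Checkerboard titration of the adjuvant against the antibiotic, run under the CLSI microdilution conditions (MHB, 5 × 10^5 CFU/mL, 18 h, 37 °C). Each agent's FIC is its MIC in combination divided by its MIC alone; FICI is the sum of the two FICs. FICI ≤0.5 was read as synergy, >0.5–4.0 as no interaction, and >4.0 as antagonism.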

Escherichia coli [4] = assay: Potentiation of minocycline-induced antibacterial activity against Escherichia coli 107115 assessed as fold reduction in minocycline MIC at 4.1 uM incubated for 18 hrs by broth dilution method
Outline: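 Antibiotic MIC determined by CLSI broth microdilution (MHB, 5 × 10^5 CFU/mL, 18 h, 37 °C), once alone and once with a fixed concentration of the adjuvant. Potentiation is the ratio of the antibiotic MIC alone to its MIC in the presence of the adjuvant.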

Pseudomonas aeruginosa [5] = assay: Antimicrobial activity against XDR Pseudomonas aeruginosa isolate PA264 infected in Galleria mellonella larvae assessed as survival rate at 25 mg/kg co-administered with 25 mg/kg rifampicin at 2 hrs post-inoculation measured after 18 hrs relative to control
Outline: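 G. mellonella larvae were injected with ~5 CFU of P. aeruginosa PA264 (10 µL of 5 × 10^2 CFU/mL in PBS) and held 2 h at 37 °C. A single 10 µL injection followed: monotherapy or rifampicin + compound (25+25, 50+50 or 75+75 mg/kg), with PBS as control. Larvae kept at 37 °C were scored every 6 h to 24 h; dead = no response to touch. n = 30 (two runs of 15); Kaplan-Meier.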

Pseudomonas aeruginosa [6] = assay: Potentiation of moxifloxacin-induced antibacterial activity against MDR/XDR Pseudomonas aeruginosa isolate 91433 devoid of GyrA T83I mutant assessed as fold reduction in moxifloxacin MIC at 7.5 uM incubated for 18 hrs by broth microdilution method; outline: as §1
Pseudomonas aeruginosa [7] = assay: Potentiation of minocycline-induced antimicrobial activity against MDR/XDR Pseudomonas aeruginosa isolate PA262-101856 harboring GyrA Thr83Ile mutant assessed as minocycline MIC80 incubated for 18 hrs by broth microdilution method (reference value: 32 microg/ml); conditions: isolate PA262-101856, 18 h
Pseudomonas aeruginosa [8] = assay: Potentiation of rifampicin-induced antimicrobial activity against MDR/XDR Pseudomonas aeruginosa isolate 101885 harboring GyrA Thr83Ile mutant assessed as rifampicin MIC80 incubated for 18 hrs by broth microdilution method (reference value: 16 microg/ml); conditions: isolate 101885, 18 h
Pseudomonas aeruginosa [9] = assay: Potentiation of minocycline-induced antibacterial activity against MDR/XDR Pseudomonas aeruginosa isolate PA262-101856 harboring GyrA T83I mutant assessed as fold reduction in minocycline MIC at 7.5 uM incubated for 18 hrs by broth microdilution method

Structure (SMILES): Cl.Cl.Cl.Cl.Cl.Cl.NC[C@H]1O[C@H](O[C@H]2[C@H](OCCCCCCCCCCN3CCN(Cc4cccc5ccccc45)CC3)[C@@H](O)[C@H](N)C[C@@H]2N)[C@H](N)C[C@@H]1O
- fold change (FC) (Pseudomonas aeruginosa [1]): 64
- fold change (FC) (Pseudomonas aeruginosa [2]): 128

Structure (SMILES): Cl.Cl.Cl.Cl.Cl.NC[C@H]1O[C@H](O[C@H]2[C@H](OCCCCCCCCCCCCN3CCN(c4cc5c(cc4F)c(=O)c(C(=O)O)cn5C4CC4)CC3)[C@@H](O)[C@H](N)C[C@@H]2N)[C@H](N)C[C@@H]1O
- fractional inhibitory concentration index (FICI) (Escherichia coli [3]): 0.133
- fold change (FC) (Escherichia coli [4]): 16
- survival at 25 mg/kg (Pseudomonas aeruginosa [5]): 33%

Structure (SMILES): COc1c(N2C[C@@H]3CCCN(CCCCCCCCCCCCO[C@@H]4[C@@H](O)[C@H](N)C[C@H](N)[C@H]4O[C@H]4O[C@H](CN)[C@@H](O)C[C@H]4N)[C@@H]3C2)c(F)cc2c(=O)c(C(=O)O)cn(C3CC3)c12.Cl.Cl.Cl.Cl.Cl
- fold change (FC) (Pseudomonas aeruginosa [6]): 16
- MIC80 (Pseudomonas aeruginosa [7]): 1 µg/mL
- MIC80 (Pseudomonas aeruginosa [8]): 0.13 µg/mL
- fold change (FC) (Pseudomonas aeruginosa [9]): 32
